These results are taken from ChEMBL document CHEMBL1155708, “Isoaurostatin, a novel topoisomerase inhibitor produced by Thermomonospora alba” (J Nat Prod, 2001).

Assay [1] has as its target T1, Type II restriction enzyme HindIII (Haemophilus influenzae (strain ATCC 51907 / DSM 11121 / KW20 / Rd), UniProt P43870).
T1 sequence (P43870 whole entry): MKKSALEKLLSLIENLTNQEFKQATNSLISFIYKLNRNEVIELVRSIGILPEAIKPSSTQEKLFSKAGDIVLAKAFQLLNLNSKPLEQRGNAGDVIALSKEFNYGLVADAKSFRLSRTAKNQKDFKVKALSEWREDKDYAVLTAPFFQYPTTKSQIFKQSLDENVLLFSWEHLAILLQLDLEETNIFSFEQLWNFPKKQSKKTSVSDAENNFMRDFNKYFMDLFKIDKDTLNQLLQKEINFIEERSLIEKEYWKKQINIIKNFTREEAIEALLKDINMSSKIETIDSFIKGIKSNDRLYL
The assay is described as follows: Inhibition of Haemophilus influenzae Hind 3 assessed as undigested supercoiled pBR322 DNA concentration. Summed up:
(§1)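 Restriction enzyme or nuclease activity followed as the remaining undigested supercoiled pBR322 DNA (or RNA) after reaction.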

Assay [2] has as its target T2, Type II restriction enzyme ScaI (Streptomyces caespitosus, UniProt O52691).
T2 sequence (O52691 whole entry): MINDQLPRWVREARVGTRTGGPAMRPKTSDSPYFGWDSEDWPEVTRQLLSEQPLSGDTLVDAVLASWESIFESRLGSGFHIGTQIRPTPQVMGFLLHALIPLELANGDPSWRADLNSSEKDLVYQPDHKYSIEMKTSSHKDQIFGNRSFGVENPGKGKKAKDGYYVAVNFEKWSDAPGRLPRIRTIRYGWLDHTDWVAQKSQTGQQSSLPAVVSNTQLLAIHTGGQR
The assay is described as follows: Inhibition of Streptomyces caespitosus Sca 1 assessed as undigested supercoiled pBR322 DNA concentration. Summed up: as §1

The target of assay [3] is T3, Type II restriction enzyme PstI (Providencia stuartii, UniProt P00640).
T3 sequence (P00640 whole entry): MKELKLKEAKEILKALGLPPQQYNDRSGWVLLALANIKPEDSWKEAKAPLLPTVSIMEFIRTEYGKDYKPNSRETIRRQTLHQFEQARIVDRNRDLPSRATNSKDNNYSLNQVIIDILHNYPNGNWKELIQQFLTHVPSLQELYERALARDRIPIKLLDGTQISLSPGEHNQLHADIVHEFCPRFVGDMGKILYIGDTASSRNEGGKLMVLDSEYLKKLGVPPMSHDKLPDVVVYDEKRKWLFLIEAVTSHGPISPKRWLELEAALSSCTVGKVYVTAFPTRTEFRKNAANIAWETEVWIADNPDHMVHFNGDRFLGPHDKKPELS
As to the kind of experiment: Inhibition of Providencia stuartii Pst 1 assessed as undigested supercoiled pBR322 DNA concentration. Summed up:
as §1

The target of assay [4] is T4, Type II restriction enzyme BamHI (Bacillus amyloliquefaciens, UniProt P23940).
T4 sequence (P23940 whole entry): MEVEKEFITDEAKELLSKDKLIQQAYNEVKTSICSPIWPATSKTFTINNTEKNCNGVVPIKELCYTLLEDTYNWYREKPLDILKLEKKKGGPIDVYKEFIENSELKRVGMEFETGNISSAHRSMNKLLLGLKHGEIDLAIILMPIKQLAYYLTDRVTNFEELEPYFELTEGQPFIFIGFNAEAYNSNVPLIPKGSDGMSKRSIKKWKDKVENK
As to the kind of experiment: Inhibition of Bacillus amyloliquifaction Bam H1 assessed as undigested supercoiled pBR322 DNA concentration. Summed up: as §1

The target in a further assay is T5, DNA topoisomerase 1 (Mus musculus, UniProt Q04750).
T5 sequence (Q04750 whole entry): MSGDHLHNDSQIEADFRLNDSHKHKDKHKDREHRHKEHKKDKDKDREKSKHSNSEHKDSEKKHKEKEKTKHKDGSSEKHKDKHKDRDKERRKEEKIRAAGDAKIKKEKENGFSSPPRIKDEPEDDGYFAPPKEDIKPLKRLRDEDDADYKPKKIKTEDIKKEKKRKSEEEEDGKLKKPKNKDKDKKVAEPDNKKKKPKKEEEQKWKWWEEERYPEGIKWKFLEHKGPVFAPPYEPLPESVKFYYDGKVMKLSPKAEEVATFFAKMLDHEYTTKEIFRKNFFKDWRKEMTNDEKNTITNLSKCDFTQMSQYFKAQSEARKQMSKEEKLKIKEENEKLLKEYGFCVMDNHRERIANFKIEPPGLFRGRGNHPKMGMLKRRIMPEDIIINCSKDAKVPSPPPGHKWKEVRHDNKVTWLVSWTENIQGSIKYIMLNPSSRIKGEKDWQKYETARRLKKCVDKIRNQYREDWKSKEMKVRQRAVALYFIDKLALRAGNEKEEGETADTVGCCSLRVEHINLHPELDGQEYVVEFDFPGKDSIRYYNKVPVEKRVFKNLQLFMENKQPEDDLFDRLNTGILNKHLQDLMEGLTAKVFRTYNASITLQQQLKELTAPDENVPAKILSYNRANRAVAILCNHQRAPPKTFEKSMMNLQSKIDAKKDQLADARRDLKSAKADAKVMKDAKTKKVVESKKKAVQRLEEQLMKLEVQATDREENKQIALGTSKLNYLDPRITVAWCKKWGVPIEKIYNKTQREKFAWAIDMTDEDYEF
As to the kind of experiment: Inhibition topoisomerase 1 in mouse NIH/3T3 cells assessed as conversion of supercoiled pBR322 DNA to relaxed form. It counts as cell-based, NIH3T3. Summed up: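 Enzyme source: Vero or NIH3T3 cells cultured 5 days, washed in PBS and pelleted (1 × 10^6 cells). Lysed 30 min on ice in 200 µL buffer (10 mM Tris-HCl pH 7.5, MgCl2, EGTA, AEBSF, β-mercaptoethanol, 0.5% CHAPS, 10% glycerin); the cleared supernatant relaxed supercoiled pBR322. Gel densitometry; IC50 is the amount halving activity.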

For assay [5], the target named is T6, Deoxyribonuclease-2-alpha (Sus scrofa, UniProt O62855).
T6 sequence (O62855 whole entry): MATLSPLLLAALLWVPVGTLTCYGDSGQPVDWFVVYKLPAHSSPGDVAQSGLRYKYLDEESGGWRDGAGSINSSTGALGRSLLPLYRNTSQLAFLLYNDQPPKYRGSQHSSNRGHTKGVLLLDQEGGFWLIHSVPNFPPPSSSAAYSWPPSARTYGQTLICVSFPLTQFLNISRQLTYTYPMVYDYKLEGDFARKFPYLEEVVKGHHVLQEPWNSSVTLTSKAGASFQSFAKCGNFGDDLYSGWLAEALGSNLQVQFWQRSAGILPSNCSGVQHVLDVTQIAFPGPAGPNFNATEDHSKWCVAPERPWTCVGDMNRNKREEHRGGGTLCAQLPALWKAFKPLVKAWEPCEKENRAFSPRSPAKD
As to the kind of experiment: Inhibition of porcine spleen DNase 2 assessed as undigested supercoiled pBR322 DNA concentration. Summed up: as §1

The target of assay [6] is DNA topoisomerase 2-alpha (Homo sapiens, UniProt P11388). The assay is described as follows: Inhibition human placenta topoisomerase 2 assessed as conversion of catenated kinetoplast DNA to minicircle monomer. Summed up:
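Human placenta topoisomerase II decatenation followed as conversion of catenated kinetoplast DNA to minicircle monomers.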

The term IC50 denotes the midpoint of a concentration-inhibition curve.

Each structure is given as a SMILES string. Some results are limits rather than exact numbers.

Chain of DNA topoisomerase 2-alpha (P11388 whole entry): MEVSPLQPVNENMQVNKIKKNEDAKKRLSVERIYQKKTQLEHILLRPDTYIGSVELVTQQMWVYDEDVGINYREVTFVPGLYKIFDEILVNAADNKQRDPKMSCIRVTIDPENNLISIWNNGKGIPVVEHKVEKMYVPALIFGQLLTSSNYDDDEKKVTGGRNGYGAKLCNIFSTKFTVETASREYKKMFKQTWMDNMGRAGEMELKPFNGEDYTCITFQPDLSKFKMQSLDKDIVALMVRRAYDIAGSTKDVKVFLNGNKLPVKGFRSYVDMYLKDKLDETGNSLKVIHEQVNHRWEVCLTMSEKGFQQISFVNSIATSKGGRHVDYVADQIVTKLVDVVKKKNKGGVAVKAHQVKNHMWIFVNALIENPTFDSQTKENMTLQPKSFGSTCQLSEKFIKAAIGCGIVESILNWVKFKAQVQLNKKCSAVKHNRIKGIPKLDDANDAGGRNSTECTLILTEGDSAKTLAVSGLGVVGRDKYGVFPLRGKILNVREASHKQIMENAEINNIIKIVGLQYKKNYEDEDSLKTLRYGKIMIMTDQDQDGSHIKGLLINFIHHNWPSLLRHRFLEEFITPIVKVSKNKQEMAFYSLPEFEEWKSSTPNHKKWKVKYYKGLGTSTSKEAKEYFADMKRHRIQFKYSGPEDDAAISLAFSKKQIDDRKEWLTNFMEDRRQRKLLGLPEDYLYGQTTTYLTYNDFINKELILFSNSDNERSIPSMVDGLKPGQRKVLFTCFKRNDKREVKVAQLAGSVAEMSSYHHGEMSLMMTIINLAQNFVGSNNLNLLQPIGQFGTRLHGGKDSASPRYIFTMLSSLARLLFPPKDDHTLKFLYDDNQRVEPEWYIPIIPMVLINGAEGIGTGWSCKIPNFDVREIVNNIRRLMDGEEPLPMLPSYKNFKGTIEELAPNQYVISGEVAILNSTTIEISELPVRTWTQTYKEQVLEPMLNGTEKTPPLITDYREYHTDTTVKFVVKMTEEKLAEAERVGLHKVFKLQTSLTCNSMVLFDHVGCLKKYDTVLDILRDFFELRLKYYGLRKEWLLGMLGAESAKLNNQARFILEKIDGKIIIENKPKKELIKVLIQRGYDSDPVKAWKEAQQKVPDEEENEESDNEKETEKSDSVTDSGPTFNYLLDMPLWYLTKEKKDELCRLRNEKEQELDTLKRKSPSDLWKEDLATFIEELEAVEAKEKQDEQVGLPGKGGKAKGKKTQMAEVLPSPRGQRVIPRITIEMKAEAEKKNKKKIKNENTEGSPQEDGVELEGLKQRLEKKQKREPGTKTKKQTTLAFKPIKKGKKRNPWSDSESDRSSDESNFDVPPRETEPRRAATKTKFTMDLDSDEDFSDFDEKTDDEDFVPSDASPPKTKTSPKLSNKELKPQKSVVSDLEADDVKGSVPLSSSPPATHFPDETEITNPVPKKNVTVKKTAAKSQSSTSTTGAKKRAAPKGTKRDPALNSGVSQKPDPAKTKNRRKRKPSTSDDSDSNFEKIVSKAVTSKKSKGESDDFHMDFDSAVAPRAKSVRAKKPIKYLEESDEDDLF

As for `CC[C@@]1(O)C(=O)OCc2c1cc1n(c2=O)Cc2cc3ccccc3nc2-1` [CAMPTOTHECIN], the IC50 in assay [1] was above 300 µM; in assay [2] it was above 300 µM; in assay [3], above 300 µM; in assay [4], above 300 µM; at DNA topoisomerase 1 it was 12 µM; in assay [5] it was above 300 µM.
As for `O=C1Oc2cc(O)ccc2/C1=C\c1ccc(O)cc1` [ISOAUROSTATIN], the half-inhibitory concentration (IC50) (in assay [1]; in assay [6]; in assay [2]; in assay [3]; in assay [4]; at DNA topoisomerase 1) was above 400 µM each time. In addition, the IC50 in assay [5] was above 400 µM.
Take `C=C1NC(=O)C(C)C(CCC(C)C(=O)/C=C/C(C)=C/CC(C)CCCCCCC)OC(=O)[C@H](CC(OS(=O)(=O)O)C(N)=O)NC(=O)[C@@H](C)CNC1=O` (some centres not stated) [TOPOSTATIN]: the IC50 in assay [1] worked out at 17 µM; in assay [6], 4 µM; in assay [2], 7 µM; in assay [3], 19 µM; in assay [4], 185 µM; at DNA topoisomerase 1, 47 µM. The IC50 in assay [5] was above 250 µM.
On to `COc1cccc2c1C(=O)c1c(O)c3c(c(O)c1C2=O)C[C@@](O)(C(=O)CO)C[C@@H]3O[C@H]1C[C@H](N)[C@H](O)[C@H](C)O1` [DOXORUBICIN], for which the half-maximal inhibitory concentration (IC50) was 96 µM in assay [1]; 1 µM in assay [6]; 25 µM in assay [2]; above 200 µM in assay [3]; above 200 µM in assay [4]; above 200 µM on DNA topoisomerase 1. For the same compound, the IC50 in assay [5] was above 200 µM.
